Experimental data as given in ChEMBL document CHEMBL3286155, “Tricyclic pyrazoles. Part 6. Benzofuro[3,2-c]pyrazole: a versatile architecture for CB2 selective ligands” (Eur J Med Chem, 2014).
The source made the active and inactive calls. The rule behind the calls is not given here.

Key:
[1] = biological target: Cannabinoid receptor 2 (Mus musculus, UniProt P47936); assay: Displacement of [3H]-CP-55,940 from CB2 receptor in CD1 mouse spleen homogenate after 1 hr by liquid scintillation counting analysis; format: tissue-based
Sequence of Cannabinoid receptor 2 (P47936 whole entry): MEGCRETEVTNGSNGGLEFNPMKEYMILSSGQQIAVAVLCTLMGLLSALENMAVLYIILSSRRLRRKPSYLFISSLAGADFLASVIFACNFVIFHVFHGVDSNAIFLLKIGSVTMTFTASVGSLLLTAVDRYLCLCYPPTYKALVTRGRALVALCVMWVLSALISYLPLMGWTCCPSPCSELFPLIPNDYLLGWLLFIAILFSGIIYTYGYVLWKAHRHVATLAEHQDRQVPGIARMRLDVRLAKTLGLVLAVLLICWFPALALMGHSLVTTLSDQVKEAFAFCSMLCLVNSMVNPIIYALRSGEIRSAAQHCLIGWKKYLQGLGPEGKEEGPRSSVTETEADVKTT
Procedure, shortened: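 Male CD1 mice killed by cervical dislocation; spleen homogenised in 20 vol ice-cold TME buffer (50 mM Tris-HCl, 1 mM EDTA, 3.0 mM MgCl2, pH 7.4), spun 1086 × g then 45,000 × g. Membranes incubated with 0.5–1.0 nM [3H]CP-55,940, 1 h, 30 °C, with 5 mg/mL fatty-acid-free BSA; nonspecific binding defined with CP-55,940. Filtration stop. Triplicates, five independent assays. Sigmoid fit for IC50, then Cheng-Prusoff Ki.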

[2] = biological target: Cannabinoid receptor 1 (Mus musculus, UniProt P47746); assay: Displacement of [3H]-CP-55,940 from CB1 receptor in CD1 mouse cerebellum-less brain homogenate after 1 hr by liquid scintillation counting analysis; format: tissue-based
Sequence of Cannabinoid receptor 1 (P47746 whole entry): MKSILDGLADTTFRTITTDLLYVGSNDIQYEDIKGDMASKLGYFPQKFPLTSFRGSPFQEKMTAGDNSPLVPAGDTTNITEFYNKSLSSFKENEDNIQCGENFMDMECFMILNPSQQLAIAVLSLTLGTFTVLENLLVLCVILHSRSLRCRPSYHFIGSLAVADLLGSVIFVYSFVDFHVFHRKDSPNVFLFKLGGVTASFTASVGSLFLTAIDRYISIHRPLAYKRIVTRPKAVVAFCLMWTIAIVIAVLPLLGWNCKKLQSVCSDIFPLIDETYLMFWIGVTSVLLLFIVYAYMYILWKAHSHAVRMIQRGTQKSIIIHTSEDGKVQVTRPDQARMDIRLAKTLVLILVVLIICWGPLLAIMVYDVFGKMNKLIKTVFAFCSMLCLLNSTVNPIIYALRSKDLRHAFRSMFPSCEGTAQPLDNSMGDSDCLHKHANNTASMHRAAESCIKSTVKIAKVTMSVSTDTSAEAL
Procedure, shortened: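 Membranes from brain (minus cerebellum) of male CD1 mice, homogenised in ice-cold TME buffer (50 mM Tris-HCl, 1 mM EDTA, 3.0 mM MgCl2, pH 7.4), incubated with 0.5-1.0 nM [3H]-CP-55,940 for 1 h at 30 °C with fatty acid-free BSA. Non-specific binding defined with CP-55,940. Filtration, then scintillation counting. Triplicates in five independent assays; IC50 from sigmoid fit, converted to Ki by Cheng-Prusoff.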

[3] = species on record: Mus musculus; assay: Selectivity ratio of Ki for CB1 receptor in CD1 mouse cerebellum-less brain homogenate to Ki for CB2 receptor in CD1 mouse spleen homogenate; format: tissue-based
Procedure, shortened: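 Ki measured in two assays. CB1 used male CD1 mouse brain (minus cerebellum) membranes and CB2 used spleen membranes, each with 0.5-1.0 nM [3H]-CP-55,940 for 1 h at 30 °C in TME buffer pH 7.4. IC50 converted by Cheng-Prusoff. Each Ki comes from five independent triplicate experiments, and the line is the ratio of the two Ki values.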

[4] = biological target: Cannabinoid receptor 2 (Homo sapiens) (UniProt P34972); assay: Intrinsic activity at CB2 receptor in human HL60 cells assessed as upregulation of phosphorylated ERK1/2 expression at 5 nM after 15 mins by Western blotting analysis relative to control; format: cell-based; settings: HL-60
Sequence of Cannabinoid receptor 2 (Homo sapiens) (P34972 whole entry): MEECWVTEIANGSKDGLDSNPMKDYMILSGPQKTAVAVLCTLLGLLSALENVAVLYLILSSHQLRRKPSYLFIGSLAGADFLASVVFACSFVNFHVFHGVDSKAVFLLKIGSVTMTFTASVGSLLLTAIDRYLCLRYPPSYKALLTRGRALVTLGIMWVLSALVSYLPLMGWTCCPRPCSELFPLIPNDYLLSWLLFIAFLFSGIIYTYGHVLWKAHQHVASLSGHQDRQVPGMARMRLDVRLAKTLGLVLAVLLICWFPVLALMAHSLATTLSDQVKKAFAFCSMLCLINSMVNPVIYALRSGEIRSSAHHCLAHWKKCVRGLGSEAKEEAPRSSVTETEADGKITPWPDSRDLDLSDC
Procedure, shortened: (§1)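 HL-60 human promyelocytic leukaemia cells were treated for 15 min with compounds in culture medium with 1% DMSO. Cells were pelleted, washed in PBS and lysed at 4 °C. Phospho-ERK1/2 in total extracts was detected by western blot with anti-phospho-ERK1/2 clone AW39R and chemiluminescence. Results expressed as mean percentage of vehicle (100%) ± SEM.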

[5] = biological target: Cannabinoid receptor 2 (Homo sapiens) (UniProt P34972); assay: Intrinsic activity at CB2 receptor in human HL60 cells assessed as upregulation of phosphorylated ERK1/2 expression at 5 nM after 15 mins by Western blotting analysis in presence of CB2 receptor antagonist AM630; format: cell-based; settings: HL-60
Procedure, shortened: (§2)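 HL-60 cells were pre-treated 5 min with CB2 antagonist AM630 (75 nM), then exposed 15 min to agonist in medium with 1% DMSO. Phospho-ERK1/2 in cell lysates was measured by western blot with anti-phospho-ERK1/2 clone AW39R. Controls were AM630 alone and agonist without pre-treatment. Results given as mean percentage of vehicle (100%) ± SEM.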

[6] = species on record: Homo sapiens; assay: Selectivity ratio of Ki for CB1 receptor (unknown origin) to Ki for CB2 receptor (unknown origin)
[7] = biological target: Cannabinoid receptor 2 (Homo sapiens) (UniProt P34972); assay: Intrinsic activity at CB2 receptor in human HL60 cells assessed as upregulation of phosphorylated ERK1/2 expression at 75 nM after 15 mins by Western blotting analysis relative to control; format: cell-based; settings: HL-60; procedure, shortened: as §1
[8] = biological target: Cannabinoid receptor 2 (Homo sapiens) (UniProt P34972); assay: Intrinsic activity at CB2 receptor in human HL60 cells assessed as upregulation of phosphorylated ERK1/2 expression at 75 nM after 15 mins by Western blotting analysis in presence of CB2 receptor antagonist AM630; format: cell-based; settings: HL-60; procedure, shortened: as §2
[9] = biological target: Cannabinoid receptor 2 (Homo sapiens) (UniProt P34972); assay: Intrinsic activity at CB2 receptor in human HL60 cells assessed as upregulation of phosphorylated ERK1/2 expression at 50 nM after 15 mins by Western blotting analysis relative to control; format: cell-based; settings: HL-60; procedure, shortened: as §1
[10] = biological target: Cannabinoid receptor 2 (Homo sapiens) (UniProt P34972); assay: Intrinsic activity at CB2 receptor in human HL60 cells assessed as upregulation of phosphorylated ERK1/2 expression at 50 nM after 15 mins by Western blotting analysis in presence of CB2 receptor antagonist AM630; format: cell-based; settings: HL-60; procedure, shortened: as §2
[11] = biological target: Cannabinoid receptor 2 (Homo sapiens) (UniProt P34972); assay: Intrinsic activity at CB2 receptor in human HL60 cells assessed as upregulation of phosphorylated ERK1/2 expression at 10 nM after 15 mins by Western blotting analysis relative to control; format: cell-based; settings: HL-60; procedure, shortened: as §1
[12] = biological target: Cannabinoid receptor 2 (Homo sapiens) (UniProt P34972); assay: Intrinsic activity at CB2 receptor in human HL60 cells assessed as upregulation of phosphorylated ERK1/2 expression at 10 nM after 15 mins by Western blotting analysis in presence of CB2 receptor antagonist AM630; format: cell-based; settings: HL-60; procedure, shortened: as §2

| SMILES | Ki [1] [nM] | Ki [2] [nM] | Ratio Ki [3] | Intrinsic activity [7] [%] | further results |
| --- | --- | --- | --- | --- | --- |
| Cc1ccc2c(c1)oc1c(C(=O)N[C@@H]3C[C@H](C)CC[C@H]3C(C)C)nn(-c3ccc(Cl)cc3Cl)c12 | 2.3 | 38.2 | 16.6 |  | Intrinsic activity [4]: 193%; Intrinsic activity [5]: inactive |
| Cc1ccc2c(c1)Cc1c(C(=O)NN3CCCCC3)nn(-c3ccc(Cl)cc3Cl)c1-2 |  |  |  |  | Ratio Ki [6]: 9810 |
| Cc1ccc2c(c1)oc1c(C(=O)NN3CCCC3)nn(-c3ccc(Cl)cc3Cl)c12 |  |  | 92.3 | 185 | Intrinsic activity [8]: inactive |
| Cc1ccc2c(c1)oc1c(C(=O)N[C@@H]3CC4CC([C@H]3C)C4(C)C)nn(-c3ccc(Cl)cc3Cl)c12 (stereo not given in full) | 3.7 | 2400 | 648 |  | Intrinsic activity [4]: 205%; Intrinsic activity [5]: inactive |
| Cc1ccc2c(c1)oc1c(C(=O)NN3CCCCC3)nn(-c3ccc(Cl)cc3Cl)c12 |  |  | 139 |  | Intrinsic activity [9]: 205%; Intrinsic activity [10]: inactive |
| Cc1ccc2c(c1)oc1c(C(=O)N[C@H]3C4(C)CCC(C4)C3(C)C)nn(-c3ccc(Cl)cc3Cl)c12 (stereo not given in full) | 2.5 | 257 | 103 |  | Intrinsic activity [11]: 200%; Intrinsic activity [12]: inactive |
| Cc1ccc2c(c1)oc1c(C(=O)NC3CCCCC3)nn(-c3ccc(Cl)cc3Cl)c12 |  |  | 79.9 |  | Intrinsic activity [9]: 196%; Intrinsic activity [10]: inactive |
| Cc1ccc2c(c1)oc1c(C(=O)NC3C4CC5CC(C4)CC3C5)nn(-c3ccc(Cl)cc3Cl)c12 (stereo not given) |  |  | 30.7 |  | Intrinsic activity [9]: 187%; Intrinsic activity [10]: inactive |
| Cc1ccc2c(c1)oc1c(C(=O)NC34CC5CC(CC(C5)C3)C4)nn(-c3ccc(Cl)cc3Cl)c12 |  |  | 13 | 175 | Intrinsic activity [8]: inactive |
| Cc1c(C(=O)c2cccc3ccccc23)c2cccc3c2n1[C@H](CN1CCOCC1)CO3 |  |  |  | 190 |  |
| Cc1ccc2c(c1)oc1c(C(=O)NN3CCOCC3)nn(-c3ccc(Cl)cc3Cl)c12 |  |  | 108 | 178 | Intrinsic activity [8]: inactive |
| Cc1ccc2c(c1)oc1c(C(=O)N[C@H]3CC4CC[C@]3(C)C4(C)C)nn(-c3ccc(Cl)cc3Cl)c12 | 3.5 | 469 | 134 |  | Intrinsic activity [11]: 189%; Intrinsic activity [12]: inactive |
